Assay results published in ChEMBL document CHEMBL4130391, “Novel methyl indolinone-6-carboxylates containing an indole moiety as angiokinase inhibitors” (Eur J Med Chem, 2017).
Values belong to the compound of their own block, whether it stands above or below them.

Columns and labels:
[1] = biological target: Platelet-derived growth factor receptor beta (Homo sapiens, UniProt P09619); assay: (§1) Inhibition of N-terminal GST tagged human PDGFRbeta (557 to 1106 end residues) cytoplasmic domain expressed in baculovirus expression system preincubated for 10 mins followed by fluorescein amidite-labelled peptide substrate addition measured after 1 hr by mobility shift assay
Outline: (§2)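 Enzyme and compound were preincubated for 10 min at room temperature. FAM-labelled peptide plus ATP was then added and reacted 1 h at 28°C, stopped with EDTA buffer, and run in duplicate. Inhibition = (max − conversion)/(max − min) × 100.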

[2] = biological target: T1, Vascular endothelial growth factor receptor 2 (Homo sapiens, UniProt P35968); assay: as §1, with “biotinylated DYKDDDDK” for “GST”, “VEGFR2 (790” for “PDGFRbeta (557”, “1356” for “1106”, “system at 1 uM” for “system”, “assay relative to control” for “assay”; outline: as §2
A549 = assay: Antiproliferative activity against human A549 cells after 72 hrs by MTT assay; format: functional, cell-based; details: A549, 72 h
MCF7 [3] = assay: Antiproliferative activity against human MCF7 cells after 72 hrs by MTT assay; format: functional, cell-based; details: MCF7, 72 h
HT-29 [4] = assay: Antiproliferative activity against human HT-29 cells after 72 hrs by MTT assay; format: functional, cell-based; details: HT-29, 72 h
[5] = biological target: T1, Vascular endothelial growth factor receptor 2; assay: Inhibition of N-terminal biotinylated DYKDDDDK tagged human VEGFR2 (790 to 1356 end residues) cytoplasmic domain expressed in baculovirus expression system preincubated for 10 mins followed by fluorescein amidite-labelled peptide substrate addition measured after 1 hr by mobility shift assay
HUVEC [6] = assay: Induction of apoptosis in HUVEC assessed as late apoptotic cells at 0.3 uM measured after 48 hrs by Annexin-V-FITC/propidium iodide staining based flow cytometry (reference value: 5.79 %); format: functional, Homo sapiens
HUVEC [7] = assay: Induction of apoptosis in HUVEC assessed as early apoptotic cells at 3 uM measured after 48 hrs by Annexin-V-FITC/propidium iodide staining based flow cytometry (reference value: 1.78 %); format: functional, Homo sapiens
[8] = biological target: Fibroblast growth factor receptor 1 (Homo sapiens, UniProt P11362); assay: Inhibition of N-terminal GST tagged human FGFR1 (398 to 822 end residues) cytoplasmic domain expressed in baculovirus expression system preincubated for 10 mins followed by fluorescein amidite-labelled peptide substrate addition measured after 1 hr by mobility shift assay
MCF7 [9] = assay: Induction of apoptosis in human MCF7 cells assessed as early apoptotic cells at 0.3 uM measured after 48 hrs by Annexin-V-FITC/propidium iodide staining based flow cytometry (reference value: 1.32 %); format: functional
HUVEC [10] = assay: Induction of apoptosis in HUVEC assessed as late apoptotic cells at 1 uM measured after 48 hrs by Annexin-V-FITC/propidium iodide staining based flow cytometry (reference value: 5.79 %); format: functional, Homo sapiens
MCF7 [11] = assay: Induction of apoptosis in human MCF7 cells assessed as late apoptotic cells at 3 uM measured after 48 hrs by Annexin-V-FITC/propidium iodide staining based flow cytometry (reference value: 13.68 %); format: functional
HUVEC [12] = assay: Induction of apoptosis in HUVEC assessed as early apoptotic cells at 0.3 uM measured after 48 hrs by Annexin-V-FITC/propidium iodide staining based flow cytometry (reference value: 1.78 %); format: functional, Homo sapiens
HT-29 [13] = assay: Induction of apoptosis in human HT-29 cells assessed as late apoptotic cells at 3 uM measured after 48 hrs by Annexin-V-FITC/propidium iodide staining based flow cytometry (reference value: 10.60 %); format: functional
MCF7 [14] = assay: Induction of apoptosis in human MCF7 cells assessed as early apoptotic cells at 1 uM measured after 48 hrs by Annexin-V-FITC/propidium iodide staining based flow cytometry (reference value: 1.32 %); format: functional
HT-29 [15] = assay: Induction of apoptosis in human HT-29 cells assessed as early apoptotic cells at 1 uM measured after 48 hrs by Annexin-V-FITC/propidium iodide staining based flow cytometry (reference value: 0.99 %); format: functional
HUVEC [16] = assay: Induction of apoptosis in HUVEC measured after 48 hrs by Annexin-V-FITC/propidium iodide staining based flow cytometry; format: functional, cell-based; details: Homo sapiens
HT-29 [17] = assay: Induction of apoptosis in human HT-29 cells assessed as late apoptotic cells at 0.3 uM measured after 48 hrs by Annexin-V-FITC/propidium iodide staining based flow cytometry (reference value: 10.60 %); format: functional
HUVEC [18] = assay: Induction of apoptosis in HUVEC assessed as early apoptotic cells at 1 uM measured after 48 hrs by Annexin-V-FITC/propidium iodide staining based flow cytometry (reference value: 1.78 %); format: functional, Homo sapiens
MCF7 [19] = assay: Induction of apoptosis in human MCF7 cells assessed as late apoptotic cells at 0.3 uM measured after 48 hrs by Annexin-V-FITC/propidium iodide staining based flow cytometry (reference value: 13.68 %); format: functional
HT-29 [20] = assay: Induction of apoptosis in human HT-29 cells assessed as early apoptotic cells at 0.3 uM measured after 48 hrs by Annexin-V-FITC/propidium iodide staining based flow cytometry (reference value: 0.99 %); format: functional
HT-29 [21] = assay: Induction of apoptosis in human HT-29 cells assessed as early apoptotic cells at 3 uM measured after 48 hrs by Annexin-V-FITC/propidium iodide staining based flow cytometry (reference value: 0.99 %); format: functional
HUVEC [22] = assay: Induction of apoptosis in HUVEC assessed as late apoptotic cells at 3 uM measured after 48 hrs by Annexin-V-FITC/propidium iodide staining based flow cytometry (reference value: 5.79 %); format: functional, Homo sapiens
HEK-293T = assay: Cytotoxicity against HEK293T cells assessed as reduction in cell viability at 10 uM after 72 hrs by MTT assay; format: cell-based; details: human
Outline: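 HEK293T cells, about 4 × 10^3 per well, were grown in MEM with 10% FBS at 37°C in 5% CO2 for 24 h. Cells were then exposed to compound for 72 h. MTT was added at 5 µg/mL final for 4 h at 37°C and the formazan dissolved in DMSO. Absorbance was read at 492 nm with 630 nm as reference.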

MCF7 [23] = assay: Induction of apoptosis in human MCF7 cells assessed as early apoptotic cells at 3 uM measured after 48 hrs by Annexin-V-FITC/propidium iodide staining based flow cytometry (reference value: 1.32 %); format: functional
HT-29 [24] = assay: Induction of apoptosis in human HT-29 cells assessed as late apoptotic cells at 1 uM measured after 48 hrs by Annexin-V-FITC/propidium iodide staining based flow cytometry (reference value: 10.60 %); format: functional
MCF7 [25] = assay: Induction of apoptosis in human MCF7 cells assessed as late apoptotic cells at 1 uM measured after 48 hrs by Annexin-V-FITC/propidium iodide staining based flow cytometry (reference value: 13.68 %); format: functional

T1 sequence (P35968 whole entry): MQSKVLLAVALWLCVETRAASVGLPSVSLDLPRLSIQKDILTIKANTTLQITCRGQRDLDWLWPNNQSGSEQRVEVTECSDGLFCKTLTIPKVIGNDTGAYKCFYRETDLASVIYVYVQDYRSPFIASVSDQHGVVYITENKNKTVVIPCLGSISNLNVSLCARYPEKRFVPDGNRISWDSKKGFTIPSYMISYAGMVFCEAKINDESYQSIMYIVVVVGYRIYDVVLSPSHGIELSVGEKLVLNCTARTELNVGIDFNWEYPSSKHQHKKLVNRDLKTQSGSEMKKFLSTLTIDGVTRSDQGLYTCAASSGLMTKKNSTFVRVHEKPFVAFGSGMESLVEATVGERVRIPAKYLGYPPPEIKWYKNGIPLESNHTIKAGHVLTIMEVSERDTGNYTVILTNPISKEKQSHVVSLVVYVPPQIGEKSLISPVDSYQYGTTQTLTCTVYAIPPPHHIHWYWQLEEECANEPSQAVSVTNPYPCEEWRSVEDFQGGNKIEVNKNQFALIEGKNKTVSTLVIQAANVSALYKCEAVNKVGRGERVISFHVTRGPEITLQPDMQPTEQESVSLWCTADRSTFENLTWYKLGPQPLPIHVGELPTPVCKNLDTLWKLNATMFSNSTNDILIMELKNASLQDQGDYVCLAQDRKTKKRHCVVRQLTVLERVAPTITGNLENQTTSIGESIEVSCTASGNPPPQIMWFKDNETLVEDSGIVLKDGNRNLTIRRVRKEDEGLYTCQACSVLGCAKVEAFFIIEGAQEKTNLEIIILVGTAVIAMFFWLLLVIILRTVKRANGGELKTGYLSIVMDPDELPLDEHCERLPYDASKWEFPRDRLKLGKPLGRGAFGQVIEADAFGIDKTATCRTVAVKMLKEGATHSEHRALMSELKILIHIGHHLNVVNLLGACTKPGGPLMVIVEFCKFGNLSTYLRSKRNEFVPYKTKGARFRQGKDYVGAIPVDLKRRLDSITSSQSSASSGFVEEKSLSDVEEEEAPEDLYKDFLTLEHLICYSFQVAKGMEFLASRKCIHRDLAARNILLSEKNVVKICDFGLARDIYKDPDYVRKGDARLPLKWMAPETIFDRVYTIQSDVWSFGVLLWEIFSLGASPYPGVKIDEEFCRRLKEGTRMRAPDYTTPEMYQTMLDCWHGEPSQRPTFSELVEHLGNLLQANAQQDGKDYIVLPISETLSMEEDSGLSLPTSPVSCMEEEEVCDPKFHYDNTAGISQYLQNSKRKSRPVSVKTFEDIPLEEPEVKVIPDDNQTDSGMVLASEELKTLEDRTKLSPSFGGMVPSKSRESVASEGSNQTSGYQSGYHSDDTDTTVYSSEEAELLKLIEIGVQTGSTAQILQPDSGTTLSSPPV
Chain of Platelet-derived growth factor receptor beta (P09619 whole entry, the tested form may be a part): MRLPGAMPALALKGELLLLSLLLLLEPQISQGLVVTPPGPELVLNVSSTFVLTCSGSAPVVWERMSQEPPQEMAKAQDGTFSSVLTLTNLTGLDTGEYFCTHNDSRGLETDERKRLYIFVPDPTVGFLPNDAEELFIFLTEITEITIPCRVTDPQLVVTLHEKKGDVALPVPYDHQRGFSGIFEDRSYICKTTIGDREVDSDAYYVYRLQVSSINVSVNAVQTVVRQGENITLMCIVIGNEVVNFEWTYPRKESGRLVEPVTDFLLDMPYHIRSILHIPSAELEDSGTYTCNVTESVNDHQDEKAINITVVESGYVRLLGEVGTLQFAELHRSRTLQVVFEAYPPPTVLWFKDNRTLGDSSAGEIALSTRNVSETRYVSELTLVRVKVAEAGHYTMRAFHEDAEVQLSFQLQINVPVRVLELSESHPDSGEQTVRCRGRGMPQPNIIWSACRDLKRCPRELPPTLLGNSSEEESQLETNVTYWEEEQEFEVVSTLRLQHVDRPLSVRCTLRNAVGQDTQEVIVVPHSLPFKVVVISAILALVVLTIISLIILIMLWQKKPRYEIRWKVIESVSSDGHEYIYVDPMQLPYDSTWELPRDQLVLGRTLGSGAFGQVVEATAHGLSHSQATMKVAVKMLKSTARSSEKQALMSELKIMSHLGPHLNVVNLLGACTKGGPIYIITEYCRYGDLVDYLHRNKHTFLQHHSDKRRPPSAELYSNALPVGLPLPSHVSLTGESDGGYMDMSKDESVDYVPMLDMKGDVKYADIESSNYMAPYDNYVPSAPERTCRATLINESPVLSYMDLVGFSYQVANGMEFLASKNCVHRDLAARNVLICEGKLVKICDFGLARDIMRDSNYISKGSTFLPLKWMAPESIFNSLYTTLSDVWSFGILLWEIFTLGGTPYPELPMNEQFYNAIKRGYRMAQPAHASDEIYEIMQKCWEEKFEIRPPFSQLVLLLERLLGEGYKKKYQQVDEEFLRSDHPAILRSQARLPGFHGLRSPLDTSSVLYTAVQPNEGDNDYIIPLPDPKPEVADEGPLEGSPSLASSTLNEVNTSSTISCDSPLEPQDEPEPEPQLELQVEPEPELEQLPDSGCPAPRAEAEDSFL
Chain of Fibroblast growth factor receptor 1 (P11362 whole entry, the tested form may be a part): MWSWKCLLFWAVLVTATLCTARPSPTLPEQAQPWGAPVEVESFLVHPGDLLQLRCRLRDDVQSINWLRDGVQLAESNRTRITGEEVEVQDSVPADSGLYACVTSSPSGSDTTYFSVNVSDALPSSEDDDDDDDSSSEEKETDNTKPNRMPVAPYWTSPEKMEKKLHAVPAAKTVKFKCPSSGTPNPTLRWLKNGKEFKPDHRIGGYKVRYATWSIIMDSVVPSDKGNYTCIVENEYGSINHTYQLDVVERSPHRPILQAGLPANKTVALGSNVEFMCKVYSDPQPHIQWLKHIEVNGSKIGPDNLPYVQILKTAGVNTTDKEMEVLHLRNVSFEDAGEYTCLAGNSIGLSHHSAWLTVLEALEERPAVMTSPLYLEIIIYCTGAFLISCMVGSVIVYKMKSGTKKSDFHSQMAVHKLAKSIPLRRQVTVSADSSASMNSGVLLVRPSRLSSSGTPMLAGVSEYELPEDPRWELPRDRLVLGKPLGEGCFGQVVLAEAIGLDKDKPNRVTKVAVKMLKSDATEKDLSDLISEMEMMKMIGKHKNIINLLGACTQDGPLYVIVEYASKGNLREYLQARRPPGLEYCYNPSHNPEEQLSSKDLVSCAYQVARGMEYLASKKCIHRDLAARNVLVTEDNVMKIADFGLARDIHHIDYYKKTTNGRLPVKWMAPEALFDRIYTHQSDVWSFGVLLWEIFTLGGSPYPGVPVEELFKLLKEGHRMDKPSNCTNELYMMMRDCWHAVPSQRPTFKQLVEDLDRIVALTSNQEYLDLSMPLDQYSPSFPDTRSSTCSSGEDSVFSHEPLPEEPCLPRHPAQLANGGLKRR

IC50 [1]: 135 nM | inhibition [2]: 59% | IC50 (A549): 7400 nM
Compound: COC(=O)c1ccc2c(c1)NC(=O)/C2=C(\Nc1ccc2[nH]cc(CN3CCN(C)CC3)c2c1)c1ccccc1

IC50 (MCF7 [3]): 2320 nM | IC50 (HT-29 [4]): 980 nM | IC50 (A549): 16400 nM
Compound: COC(=O)c1ccc2c(c1)NC(=O)/C2=C(\Nc1ccc2[nH]c(CN(C)C)cc2c1)c1ccccc1

IC50 (MCF7 [3]): > 100000 nM | IC50 (HT-29 [4]): 89900 nM | IC50 [1]: 45.5 nM | IC50 (A549): > 100000 nM
Compound: COC(=O)c1ccc2c(c1)NC(=O)/C2=C(\Nc1ccc2c(c1)nc(CN(C)C)n2C)c1ccccc1

IC50 [1]: 116 nM | inhibition [2]: 79% | IC50 (A549): > 100000 nM
Compound: COC(=O)c1ccc2c(c1)NC(=O)/C2=C(\Nc1ccc2nc(CN3CCN(C)CC3)oc2c1)c1ccccc1

IC50 [1]: > 500 nM | IC50 [5]: > 1000 nM | IC50 (A549): > 100000 nM
Compound: COC(=O)c1ccc2c(c1)NC(=O)/C2=C(\Nc1ccc2nc(CN(C)C)oc2c1)c1ccccc1

IC50 (MCF7 [3]): 22500 nM | IC50 (HT-29 [4]): 700 nM | IC50 [1]: 61 nM | IC50 (A549): 40500 nM
Compound: COC(=O)c1ccc2c(c1)NC(=O)/C2=C(\Nc1ccc2c(c1)nc(CN1CCN(C)CC1)n2C)c1ccccc1

IC50 (MCF7 [3]): 8280 nM | IC50 (HT-29 [4]): 830 nM | IC50 (A549): 22600 nM
Compound: COC(=O)c1ccc2c(c1)NC(=O)/C2=C(\Nc1ccc(N(C)C(=O)CN2CCN(C)CC2)cc1)c1ccccc1 [NINTEDANIB]

IC50 [1]: 242 nM
Compound: COC(=O)c1ccc2c(c1)NC(=O)/C2=C(\Nc1ccc2[nH]cc(CN3CCOCC3)c2c1)c1ccccc1

IC50 (MCF7 [3]): 3940 nM | IC50 (HT-29 [4]): 130 nM | IC50 [1]: 60.7 nM | IC50 [5]: > 1000 nM | IC50 (A549): 2270 nM
Compound: COC(=O)c1ccc2c(c1)NC(=O)/C2=C(\Nc1ccc2[nH]cc(CN(C)C)c2c1)c1ccccc1

IC50 (HT-29 [4]): 1100 nM | IC50 [1]: 44.2 nM | IC50 (A549): 75200 nM
Compound: COC(=O)c1ccc2c(c1)NC(=O)/C2=C(\Nc1ccc2c(c1)cc(C(=O)N1CCN(C)CC1)n2C)c1ccccc1

IC50 (MCF7 [3]): 4010 nM | IC50 (HT-29 [4]): 870 nM | IC50 [1]: 91.7 nM | IC50 [5]: > 1000 nM | IC50 (A549): 6150 nM
Compound: COC(=O)c1ccc2c(c1)NC(=O)/C2=C(\Nc1ccc2c(c1)c(CN1CCN(C)CC1)cn2C)c1ccccc1

IC50 (MCF7 [3]): 3270 nM | IC50 (HT-29 [4]): 320 nM | IC50 [1]: 92.7 nM | IC50 (A549): 39100 nM
Compound: COC(=O)c1ccc2c(c1)NC(=O)/C2=C(\Nc1ccc2[nH]c(CN3CCN(C)CC3)cc2c1)c1ccccc1

IC50 (MCF7 [3]): 1560 nM | IC50 (HT-29 [4]): 1170 nM | IC50 [8]: 1510 nM | IC50 [1]: 22 nM | IC50 (A549): 2990 nM
Compound: COC(=O)c1ccc2c(c1)NC(=O)/C2=C(\Nc1ccc2[nH]c(C(=O)N3CCN(C)CC3)cc2c1)c1ccccc1
Activity (HUVEC [6]): 17.62% | Activity (HUVEC [7]): 1.51% | Activity (MCF7 [9]): 1.27% | Activity (HUVEC [10]): 77.6% | Activity (MCF7 [11]): 94.04% | Activity (HUVEC [12]): 5.68% | Activity (HT-29 [13]): 98.81% | Activity (MCF7 [14]): 0.65% | Activity (HT-29 [15]): 0.44% | Activity (HUVEC [16]): Dose-dependent effect | Activity (HT-29 [17]): 14.15% | Activity (HUVEC [18]): 3.97% | Activity (MCF7 [19]): 18.25% | Activity (HT-29 [20]): 2.31% | Activity (HT-29 [21]): 0.05% | Activity (HUVEC [22]): 93.77% | Activity (HEK-293T): Non-Toxic | Activity (MCF7 [23]): 0.28% | Activity (HT-29 [24]): 74.82% | Activity (MCF7 [25]): 34.43%

IC50 (HT-29 [4]): > 100000 nM | IC50 [5]: > 1000 nM | IC50 (A549): > 100000 nM
Compound: COC(=O)c1ccc2c(c1)NC(=O)/C2=C(\Nc1ccc2[nH]c(C(=O)N(C)C)cc2c1)c1ccccc1

IC50 (MCF7 [3]): 5670 nM | IC50 (HT-29 [4]): 250 nM | IC50 [1]: 49.2 nM | IC50 (A549): 4320 nM
Compound: COC(=O)c1ccc2c(c1)NC(=O)/C2=C(\Nc1ccc2c(c1)c(CN(C)C)cn2C(C)C)c1ccccc1

IC50 (MCF7 [3]): 5530 nM | IC50 (HT-29 [4]): 6790 nM | IC50 [1]: 34.3 nM | IC50 (A549): 7630 nM
Compound: CCn1cc(CN(C)C)c2cc(N/C(=C3\C(=O)Nc4cc(C(=O)OC)ccc43)c3ccccc3)ccc21

IC50 (MCF7 [3]): 2280 nM | IC50 (HT-29 [4]): 460 nM | IC50 [1]: 64.6 nM | IC50 (A549): 6010 nM
Compound: COC(=O)c1ccc2c(c1)NC(=O)/C2=C(\Nc1ccc2c(c1)c(CN(C)C)cn2C)c1ccccc1

IC50 (HT-29 [4]): 2190 nM | IC50 [1]: 39 nM | IC50 (A549): 11900 nM
Compound: CCn1c(C(=O)N2CCN(C)CC2)cc2cc(N/C(=C3\C(=O)Nc4cc(C(=O)OC)ccc43)c3ccccc3)ccc21
